Experiments:
[1] = tested on: Hepatitis B virus; assay: Antiviral activity against HBV in HepG2 2.2.15 cells; assay type: functional, organism-based
Outline: (§1)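 HepG2 2.2.15 cells, which produce HBV constitutively, were seeded at 5 × 10³ per well. Drug-containing medium was replaced every other day for 9 days. Virions in the supernatant were captured on anti-HBsAg plates, and their DNA was quantified by PCR against an HBV standard curve and normalized to untreated cells. For cell growth, monolayers were ethanol-fixed and stained with bisbenzimide H33342, and fluorescence was compared with untreated cells. SI = CC₅₀/EC₅₀.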

[2] = tested on: CEM cells (Homo sapiens); assay: Cytotoxicity against CEM cells
[3] = tested on: MT4; assay: Cytotoxicity against MT4 cells; assay type: functional; conditions: Homo sapiens
Outline: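 Exponentially growing MT-4 cells were resuspended at 5 × 10⁵ cells/mL in RPMI 1640 with 20% FBS and 20% IL-2. They were infected with HIV-1 IIIB (100 × TCID₅₀ per well) for 1 h at 37 °C, with mock-infected cells run in parallel. The suspension was diluted 6-fold onto serially diluted compound and incubated for 5 days at 37 °C in 5% CO₂. MTS staining was read at 492 nm.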

[4] = tested on: Human immunodeficiency virus 2; assay: Antiviral activity against HIV2 ROD in CEM cells; assay type: functional, organism-based; conditions: Human immunodeficiency virus 2, ROD, CCRF-CEM
Outline: (§2)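 CEM cells at 4.5 × 10⁵ cells/mL were infected with 100 CCID₅₀/mL of HIV-1 or HIV-2. Giant-cell formation was scored microscopically. EC₅₀ was the concentration preventing syncytium formation by 50%.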

[5] = tested on: Human immunodeficiency virus 1; assay: Antiviral activity against HIV1 3B in CEM cells; assay type: functional, organism-based; conditions: Human immunodeficiency virus 1, 3B, CCRF-CEM; outline: as §2
[6] = tested on: HepG2; assay: Cytotoxicity against HepG2 2.2.15 cells; assay type: functional; conditions: Homo sapiens; outline: as §1
[7] = tested on: Cynomolgus monkey; assay: Metabolic stability in cynomolgus monkey liver S9 fraction; assay type: ADME, Macaca fascicularis
Outline: (§3)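 Pooled cynomolgus S9 (liver or intestinal segments), test compound 10 µM final, 37 °C, DMSO <1% final; reaction started with NADPH 2.5 mM final. Aliquots taken at 0 (preincubation), 10, 20, 30 and 60 min, quenched with cold acetonitrile, centrifuged; supernatant parent measured by LC/MS/MS. Stability given as % remaining from pre- vs postincubation peak areas.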

[8] = tested on: Human immunodeficiency virus 1; assay: Antiviral activity against HIV1 3B in MT4 cells; assay type: functional, organism-based; conditions: Human immunodeficiency virus 1, 3B
Outline: (§4)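 MT-4 cells at 4.5 × 10⁵ cells/mL were infected with 100 CCID₅₀/mL of HIV-1 or HIV-2. Viable cells were then counted after trypan blue staining, and EC₅₀ was derived from these viable-cell counts.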

[9] = tested on: Human immunodeficiency virus 2; assay: Antiviral activity against HIV2 ROD in MT4 cells; assay type: functional, organism-based; conditions: Human immunodeficiency virus 2, ROD; outline: as §4
[10] = tested on: Cynomolgus monkey; assay: Metabolic stability in cynomolgus monkey intestine S9 fraction; assay type: ADME, Macaca fascicularis; outline: as §3

SMILES	EC50 [1] [µM]	CC50 [2] [µM]	CC50 [3] [µM]	EC50 [4] [µM]	EC50 [5] [µM]	CC50 [6] [µM]	Stability [7] [%]	EC50 [8] [µM]	EC50 [9] [µM]	Stability [10] [%]
COC(=O)CNP(=O)(OC[C@H]1C=C[C@@H](n2cnc3c(N)ncnc32)C1)Oc1ccccc1 (stereo partly specified)	0.086	≥ 250	> 100	20	13.5	> 2	46	4.35	5.73	85
COC(=O)c1ccc(OP(=O)(N[C@@H](C)C(=O)OC)OC[C@H]2C=C[C@@H](n3cnc4c(N)ncnc43)C2)cc1 (stereo partly specified)	0.004	12.9	> 4	0.13	0.13	> 2	7	0.12	0.056	48
Nc1ncnc2c1ncn2[C@@H]1C=C[C@H](CO)C1	0.98		> 100			> 200		80		
COC(=O)[C@H](CC(C)C)NP(=O)(OC[C@H]1C=C[C@@H](n2cnc3c(N)ncnc32)C1)Oc1ccccc1 (stereo partly specified)	0.01	70	> 5	0.56	0.42	20	0	0.19	0.13	75
Nc1ncnc2c1ncn2[C@@H]1CC[C@H](CO)C1	61		> 10			> 200		> 10		
COC(=O)C[C@H](NP(=O)(OC[C@H]1C=C[C@@H](n2cnc3c(N)ncnc32)C1)Oc1ccccc1)C(=O)OC (stereo partly specified)	0.05	> 50	> 16	3.5	1.1	> 2	4	0.32	0.26	8
CCOC(=O)c1ccccc1OP(=O)(N[C@@H](C)C(=O)OC)OC[C@H]1C=C[C@@H](n2cnc3c(N)ncnc32)C1 (stereo partly specified)	0.004	4.17	< 4	0.057	0.053	12	25	< 0.26		80
COC(=O)[C@@H](C)NP(=O)(OC[C@H]1C=C[C@@H](n2cnc3c(N)ncnc32)C1)Oc1ccccc1 (stereo partly specified)	0.0265		> 100			> 200	41	2.05		94
COC(=O)[C@H](C)NP(=O)(OC[C@H]1C=C[C@@H](n2cnc3c(N)ncnc32)C1)Oc1ccc(Cl)cc1 (stereo partly specified)	0.003	3.11	2	0.047	0.015	> 2		0.009	0.018	
Nc1ncnc2c1ncn2[C@H]1C=C[C@@H](CO)C1	52		> 500			> 200		15		
CCOC(=O)c1cccc(OP(=O)(N[C@@H](C)C(=O)OC)OC[C@H]2C=C[C@@H](n3cnc4c(N)ncnc43)C2)c1 (stereo partly specified)	0.004	8.39	4.39	0.08	0.065	> 2	19	0.053	0.033	42
COC(=O)[C@H](C)NP(=O)(OC[C@H]1C=C[C@@H](n2cnc3c(N)ncnc32)C1)Oc1cccc(C(F)(F)F)c1 (stereo partly specified)							45			92
COC(=O)[C@H](NP(=O)(OC[C@H]1C=C[C@@H](n2cnc3c(N)ncnc32)C1)Oc1ccccc1)C(C)C (stereo partly specified)	0.6	230	> 16	10	7.5	> 200		2.3	14.2	
COC(=O)[C@@H]1CCCN1P(=O)(OC[C@H]1C=C[C@@H](n2cnc3c(N)ncnc32)C1)Oc1ccccc1 (stereo partly specified)	0.51	92.1	> 10	7.5	3.5	> 2		5.28	21	
COC(=O)[C@H](C)NP(=O)(OC[C@H]1C=C[C@@H](N2C=NC3C(N)=NC=NC32)C1)Oc1ccc(C(F)(F)F)cc1 (stereo partly specified)	< 0.0032	6.4	5.87	0.06	0.06	0.72		0.035	0.046	
COC(=O)[C@H](C)NP(=O)(OC[C@@H]1C=C[C@H](n2cnc3c(N)ncnc32)C1)Oc1ccccc1 (stereo partly specified)	4		3.7			5.4		0.3		
COC(=O)[C@@H](Cc1c[nH]c2ccccc12)NP(=O)(OC[C@H]1C=C[C@@H](n2cnc3c(N)ncnc32)C1)Oc1ccccc1 (stereo partly specified)	0.2	93.4	> 40	25	20	> 2		13.3	21.9	
COC(=O)[C@H](C)NP(=O)(OC[C@H]1C=C[C@@H](n2cnc3c(N)ncnc32)C1)Oc1ccc(Cl)c(Cl)c1 (stereo partly specified)	0.005	13	> 4	0.11	0.09	> 2		0.077	0.076	
COC(=O)[C@@H](CC(C)C)NP(=O)(OC[C@H]1C=C[C@@H](n2cnc3c(N)ncnc32)C1)Oc1ccccc1 (stereo partly specified)	0.13	88.5	< 16	3.5	1.6	> 2		< 1	0.93	
Nc1ncnc2c1ncn2[C@H]1CC[C@@H](CO)C1	33		> 125			> 200		50		
COC(=O)[C@@H](Cc1ccccc1)NP(=O)(OC[C@H]1C=C[C@@H](n2cnc3c(N)ncnc32)C1)Oc1ccccc1 (stereo partly specified)	0.7	108	> 40	8.67	9	200		2.8	5.93	
COC(=O)C[C@@H](NP(=O)(OC[C@H]1C=C[C@@H](n2cnc3c(N)ncnc32)C1)Oc1ccccc1)C(=O)OC (stereo partly specified)	0.02	≥ 250	> 10	15	5	> 2		2.1	3.71	
COC(=O)[C@H](Cc1ccc(OC(C)(C)C)cc1)NP(=O)(OC[C@H]1C=C[C@@H](n2cnc3c(N)ncnc32)C1)Oc1ccccc1 (stereo partly specified)	0.026	79.7	19.8	5.5	3	> 2		0.11	0.13	
COC(=O)[C@H](C)NP(=O)(OC[C@H]1CC[C@@H](n2cnc3c(N)ncnc32)C1)Oc1ccccc1 (stereo partly specified)	0.6		> 12.5			> 2		1.8		
CCOC(=O)[C@H](C)NP(=O)(OC[C@H]1C=C[C@@H](n2cnc3c(N)ncnc32)C1)Oc1ccccc1 (stereo partly specified)	0.02		> 25			22	15	0.017		39
COC(=O)[C@H]1CCCN1P(=O)(OC[C@H]1C=C[C@@H](n2cnc3c(N)ncnc32)C1)Oc1ccccc1 (stereo partly specified)	> 2	≥ 250	227	105	110	> 2		117	105	
COC(=O)[C@H](C)NP(=O)(OC[C@H]1C=C[C@@H](n2cnc3c(N)ncnc32)C1)Oc1ccc([N+](=O)[O-])cc1 (stereo partly specified)	0.007	17.4	10	0.1	0.1	> 2		0.12	0.17	
COC(=O)[C@@H](CCSC)NP(=O)(OC[C@H]1C=C[C@@H](n2cnc3c(N)ncnc32)C1)Oc1ccccc1 (stereo partly specified)	0.22	211	> 25	7.87	7.67	> 2		2.5	3.48	
COC(=O)[C@H](Cc1ccccc1)NP(=O)(OC[C@H]1C=C[C@@H](n2cnc3c(N)ncnc32)C1)Oc1ccccc1 (stereo partly specified)	0.0045		16			9		0.1		
C[C@H](NP(=O)(OC[C@H]1C=C[C@@H](n2cnc3c(N)ncnc32)C1)Oc1ccccc1)C(=O)OCc1ccccc1 (stereo partly specified)	0.0075		255			5	0	0.009		0

From ChEMBL document CHEMBL1138881, “Application of phosphoramidate ProTide technology significantly improves antiviral potency of carbocyclic adenosine derivatives” (J Med Chem, 2006)
